Laboratory results reported in ChEMBL document CHEMBL1926638, “Anti-cancer activity of 5-O-alkyl 1,4-imino-1,4-dideoxyribitols” (Bioorg Med Chem, 2011).
Activity calls are given as the source filed them. The calls are words filed in the database; no cut-off is given here.

Columns and labels:
SK-BR-3 [1] = experiment: Cytotoxicity against human SKBR3 cells after 72 hrs by MTS assay; format: functional, cell-based
Procedure, shortened: (§1)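 SKBR3 (HER2+ breast cancer) cells exposed to compound for 72 h; number of metabolically active cells read by MTS tetrazolium reduction. Values are means of duplicate wells.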

Canavalia ensiformis = experiment: Inhibition of jack beans alpha-mannosidase
SK-BR-3 [2] = experiment: Cytotoxicity against human SKBR3 cells assessed as cell viability 1 to 400 uM after 72 hrs by MTS assay; format: functional, cell-based; procedure, shortened: as §1
Jurkat [3] = experiment: Cytotoxicity against human Jurkat cells by trypan blue assay; format: functional, cell-based
Procedure, shortened: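 JURKAT cells exposed to compound; viability monitored by Trypan blue exclusion.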

PBMC = experiment: Induction of apoptosis in PBMC at 10 uM after 24 hrs by annexin-V and 7AAD double staining based flow cytometric analysis; format: cell-based
Jurkat [4] = experiment: Induction of apoptosis in human Jurkat cells assessed as cell death at 10 uM after 24 hrs by annexin V-7AAD double staining based flow cytometric analysis; format: functional
Procedure, shortened: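 Jurkat T-ALL cells exposed to 10 µM for 24 h (time-course series). Apoptosis quantified by annexin V and 7-AAD staining with flow cytometry. Early apoptotic = annexin V+/7AAD−, late apoptotic = annexin V+/7AAD+. Viability monitored in parallel by trypan blue exclusion. Values given as percent cell death.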

[5] = Induction of apoptosis in human CD34-positive and CD38-deficient hematopoietic progenitor cells assessed as cell death at 10 uM after 24 hrs by annexin V-7AAD double staining based flow cytometric analysis
SK-BR-3 [6] = experiment: Cytotoxicity against human SKBR3 cells assessed as cell death at 6.25 uM after 72 hrs by MTS assay; format: functional, cell-based
SK-BR-3 [7] = experiment: Cell cycle arrest in human SKBR3 cells assessed as reduction in S phase after 24 hrs by FITC-conjugated annexin-V propidium iodide based flow cytometric analysis; format: functional
Procedure, shortened: (§2)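 SKBR3 cells treated with compound, then cell-cycle distribution examined (G0/G1 and S fractions); at higher concentrations DNA fragmentation and hypodiploid nuclei scored. Described as preliminary assays.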

Jurkat [8] = experiment: Induction of apoptosis in human Jurkat cells assessed as cell death at 10 uM by annexin V-7AAD double staining based flow cytometric analysis; format: functional; settings: TDE = time-dependent effect
Procedure, shortened: (§3)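 JURKAT cells treated with compound. Apoptosis quantified by annexin-V/7-AAD staining and flow cytometry: early apoptotic = annexin V+7AAD−, late = annexin V+7AAD+. At 10 µM, a time course of cell death was also run.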

Jurkat [9] = experiment: Induction of apoptosis in human Jurkat cells assessed as late apoptotic cells at 10 uM after 24 hrs by annexin V-7AAD double staining based flow cytometric analysis; format: functional; procedure, shortened: as §3
SK-BR-3 [10] = experiment: Induction of apoptosis in human SKBR3 cells assessed as DNA fragmentation after 24 hrs by annexin-V propidium iodide based flow cytometric analysis; format: functional, cell-based; procedure, shortened: as §2
SK-BR-3 [11] = experiment: Cell cycle arrest in human SKBR3 cells assessed as accumulation in G0/G1 phase after 24 hrs by FITC-conjugated annexin-V propidium iodide based flow cytometric analysis; format: functional; procedure, shortened: as §2
Jurkat [12] = experiment: Induction of apoptosis in human Jurkat cells assessed as early apoptotic cells at 10 uM after 24 hrs by annexin V based flow cytometric analysis; format: functional; procedure, shortened: as §3
SK-BR-3 [13] = experiment: Induction of apoptosis in human SKBR3 cells assessed as hypodiploid cell nuclei appearance after 24 hrs by annexin-V propidium iodide based flow cytometric analysis; format: functional; procedure, shortened: as §2
SK-BR-3 [14] = experiment: Cytotoxicity in human SKBR3 cells assessed as increase in intracellular vacuolization after 6 to 12 hrs; format: functional, cell-based
[15] = Induction of apoptosis in human CD34-positive and CD38-deficient hematopoietic progenitor cells assessed as late apoptotic cells at 10 uM after 24 hrs by annexin V-7AAD double staining based flow cytometric analysis
[16] = Induction of apoptosis in human CD34-positive and CD38-deficient hematopoietic progenitor cells assessed as early apoptotic cells at 10 uM after 24 hrs by annexin V based flow cytometric analysis
[17] = Cytotoxicity against mouse BA/F3 cells expressing tyrosine kinase at <10 uM after 48 hrs by resazurin reduction assay; format: cell-based; settings: baf3, 48 h
Procedure, shortened: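 15 Ba/F3 models, each proliferating through engineered expression of a specific tyrosine kinase. Compound incubated 48 h at concentrations below 10 µM, read by resazurin reduction. 9-point IC50 curves in three independent experiments.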

Jurkat [18] = experiment: Induction of apoptosis in human Jurkat cells assessed as cell death at 100 uM after 24 hrs by annexin V-7AAD double staining based flow cytometric analysis; format: functional; procedure, shortened: as §3

Row | Structure (SMILES) | Activity (SK-BR-3 [1]) | Inhibition activity (Canavalia ensiformis) | Activity (SK-BR-3 [2]) | other results
1 | CCCCCCCCCCOC[C@H]1NC[C@H](O)[C@@H]1O | Active | inactive | Active | –
2 | OC[C@H]1NC[C@H](O)[C@@H]1O [IMINORIBITOL] | – | – | inactive | Activity (Jurkat [3]): inactive; Activity (PBMC): Non-toxic; Activity (Jurkat [4]): inactive
3 | CC/C=C\C/C=C\C/C=C\CCCCCCCCOC[C@H]1NC[C@H](O)[C@@H]1O | Active | inactive | Active | –
4 | CCCCCCCOC[C@H]1NC[C@H](O)[C@@H]1O | – | inactive | inactive | –
5 | CCCCCC/C=C\CCCCCCCCOC[C@H]1NC[C@H](O)[C@@H]1O | Active | inactive | Active | –
6 | CCCCCCCC/C=C\CCCCCCCCOC[C@H]1NC[C@H](O)[C@@H]1O | – | – | – | IC50 (SK-BR-3 [1]; SK-BR-3, 72 h): 2 µM; Activity [5]: 60%; Activity (SK-BR-3 [6]): Active; Activity (SK-BR-3 [7]): Active; Activity (Jurkat [8]): tde; Activity (Jurkat [9]): 60%; Activity (SK-BR-3 [10]): Active; Activity (SK-BR-3 [11]): Active; Activity (Jurkat [12]): 40%; IC50 (Jurkat [3]): 8 µM; Activity (SK-BR-3 [13]): Active; Activity (SK-BR-3 [14]): Active; Activity [15]: 40%; Activity (Jurkat [4]): 100%; Activity [16]: 20%; Activity [17]: Non-toxic
7 | O[C@H]1[C@@H](O)CN[C@@H]1COCc1ccccc1 | – | inactive | inactive | –
8 | O[C@H]1[C@@H](O)CN[C@@H]1COCc1ccc(-c2ccccc2)cc1 | – | Active | Active | Activity (Jurkat [18]): Active
9 | C=CCCCOC[C@H]1NC[C@H](O)[C@@H]1O | – | inactive | – | –
10 | CCCCC/C=C\C/C=C\CCCCCCCCOC[C@H]1NC[C@H](O)[C@@H]1O | Active | inactive | Active | –
11 | CCCCCCCCCCCCCCCCCCOC[C@H]1NC[C@H](O)[C@@H]1O | Active | inactive | Active | –
12 | CCCCCCCCCCCCCCOC[C@H]1NC[C@H](O)[C@@H]1O | – | inactive | – | –
13 | CCCCCOC[C@H]1NC[C@H](O)[C@@H]1O | – | inactive | – | –
